Results on eight molecules are retold here after ChEMBL document CHEMBL1157110, “Hopane-type triterpenes and binaphthopyrones from the scale insect pathogenic fungus Aschersonia paraphysata BCC 11964” (J Nat Prod, 2010).

The test system of experiment [1] is Plasmodium falciparum. The experiment in a line: Antimalarial activity against Plasmodium falciparum K1 after 24 hrs by [G-3H]hypoxanthine uptake assay. Format: functional, organism-based. To be noted: K1, 24 h. A digest of the protocol: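 Multidrug-resistant K1 strain, microculture radioisotope technique. Samples dissolved in DMSO as a 10 mg/mL stock, then diluted with water before testing. IC50 reported.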

Experiment [2] deals with NCI-H187. The experiment in a line: Cytotoxicity against human NCI-H187 cells after 45 hrs by resazurin microplate assay. It is filed as functional, cell-based. To be noted: NCI-H187, 45 h. Background: Resazurin is reduced to fluorescent resorufin, in cell work by metabolically active cells.
Experiment [3] concerns MCF7. Put plainly: Cytotoxicity against human MCF7 cells after 45 hrs by resazurin microplate assay. It is filed as functional, cell-based. The settings on record: MCF7, 45 h.
Experiment [4] relates to KB. The experiment in a line: Cytotoxicity against human KB cells after 45 hrs by resazurin microplate assay. It is filed as functional, cell-based.
In experiment [5] the test system is Vero. Put plainly: Cytotoxicity against african green monkey Vero cells by green fluorescent protein microplate assay. Format: cell-based. To be noted: Chlorocebus sabaeus.
Experiment [6] concerns Mycobacterium tuberculosis. The experiment in a line: Antituberculosis activity against Mycobacterium tuberculosis. Format: functional, organism-based.

Structures can show the parent of a compound that is named as a salt. The source made the active and inactive calls. No cut-off for these calls is given here.

Turning to `CC(C)C1=C2CC[C@]3(C)[C@H]([C@H](O)C[C@@H]4[C@@]5(C)CCCC(C)(C)[C@@H]5[C@@H](O)C[C@]43C)[C@@]2(C)CC1`, the IC50 (usually the point on the concentration scale where inhibition reaches its midpoint) is 15 µM in experiment [1]; greater than 113 µM in experiment [2]; greater than 113 µM in experiment [3]; greater than 113 µM in experiment [4]; greater than 113 µM in experiment [5]. For the same molecule, the result in experiment [6] was inactive.

In the case of `CC(C)C1=C2CC[C@]3(C)[C@H](CC[C@@H]4[C@@]5(C)CCCC(C)(C)[C@@H]5[C@@H](O)C[C@]43C)[C@@]2(C)CC1` [ZEORININ], the IC50 is greater than 23 µM in experiment [1]; greater than 118 µM in experiment [2]; greater than 118 µM in experiment [3]; greater than 118 µM in experiment [4]; greater than 118 µM in experiment [5]. Also, the result in experiment [6] was inactive.

For `C[C@H]1[C@@H](O)O[C@@H]2O[C@@]3(C)CC[C@H]4[C@H](C)CC[C@@H]1[C@@]24OO3` [ARTENIMOL], half-maximal inhibition in experiment [1] (IC50) required 0.0046 µM.

Regarding `CC(C)C1=C2CC[C@]3(C)[C@H]([C@H](O)C[C@@H]4[C@@]5(C)CCCC(C)(C)[C@@H]5CC[C@]43C)[C@@]2(C)CC1`, the IC50 in experiment [1] is greater than 23 µM; in experiment [2], greater than 118 µM; in experiment [3], greater than 118 µM; in experiment [4] it was greater than 118 µM; in experiment [5] it was greater than 118 µM. Further, the outcome in experiment [6] was inactive.

With `CC1Cc2cc3cc(O)c(-c4c(O)cc5cc6c(c(O)c5c4O)C(=O)OC(C)C6)c(O)c3c(O)c2C(=O)O1` (centres undefined) [ASCHERNAPHTHOPYRONE B], the half-inhibitory concentration (IC50) in experiment [1] was greater than 19 µM; in experiment [2] it was 95 µM; in experiment [3], 79 µM; in experiment [4], greater than 96 µM; in experiment [5], 52 µM. Moreover, the outcome in experiment [6] was inactive.

For the molecule `Cc1c2ccncc2c(C)c2c1[nH]c1ccccc12` [ELLIPTECINE], the IC50 in experiment [2] was 1.5 µM; in experiment [5] it was 3.8 µM.

Regarding `CC1Cc2cc3c(-c4c(O)cc(O)c5c(O)c6c(cc45)CC(C)OC6=O)c(O)cc(O)c3c(O)c2C(=O)O1` (centres undefined) [ASCHERNAPHTHOPYRONE A], the IC50 in experiment [1] was 7.3 µM; in experiment [2] it was 4.5 µM; in experiment [3] it was 87 µM; in experiment [4], 17 µM; in experiment [5], greater than 96 µM. In addition, in experiment [6], the outcome was inactive.

Consider `COc1cccc2c1C(=O)c1c(O)c3c(c(O)c1C2=O)C[C@@](O)(C(=O)CO)C[C@@H]3O[C@H]1C[C@H](N)[C@H](O)[C@H](C)O1` [DOXORUBICIN HYDROCHLORIDE], for which it took 0.086 µM to reach half-maximal inhibition in experiment [2] (IC50).
